Screens: PubChem, several laboratories
Most compounds without a hit are left out; they make up all but 2.9% or so of the library.
PKA inh: PKA (human) kinase inhibition | P17612 | PKA Kemptide phosphorylation, Kinase-Glo ATP luminescence | inhibition, % at 6 µM | hit rate 0.1% among 65,000 | AID 524;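 active means inhibition above the screen-wide mean inhibition plus 3 SD, cut at about 21% in these data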
ROCK2 inh: blocks human Rho kinase 2 activity; hit rate 0.35% among 60,000; purified ROCK2, Kinase-Glo ATP depletion luminescence; inhibition, % at 6 µM;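 active means inhibition above the screen-wide mean inhibition plus 3 SD, cut at about 18% in these data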;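 further: plate controls were DMSO wells for no effect and Y-27632 control wells after no-enzyme background subtraction for full effect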
JNK3 inh: JNK3 (human) kinase inhibition; inhibition, % at 8 µM; purified JNK3 kinase activity, HTS; hit rate 0.61% among 60,000; in the data active means inhibition above about 17%;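 further: 0% = DMSO and 100% = reference inhibitor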
RORa activator: activates the human nuclear receptor RORA; hit rate 1.5% among 65,000; AID 560; P35398; activation, % at 10 µM; CHO-K1 Gal4-RORA LBD luciferase reporter, luminescence; percent increase over mock-subtracted basal signal;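 active means activation above the mean of all tested compounds plus 3 SD, cut at about 49% in these data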;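 further: 0% = DMSO-treated RORA cells and 100% = added signal equal to DMSO minus mock-transfected cells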
mHtt clearance: mutant huntingtin protein clearance | HeLa Exon1htt(103Q)mCFP, aggregate imaging; zero = plate's median compound well | inhibition, % at 1.5 µM | hit rate 0.42% among 47,000 | AID 853;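 active means inhibition of aggregate fluorescence above about 70%, also judged a hit by eye on the cell image, limit read from the data, passing the limit was not always enough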;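 further: cells exposed to compound for three days before fixation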
SF-1 act: activates the human nuclear receptor SF-1; hit rate 1.9% among 65,000; activation, % at 10 µM; CHO-K1 Gal4-SF-1 LBD luciferase reporter; % increase over DMSO SF-1-specific signal;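 active means activation above the mean activation of all tested compounds plus 3 SD, cut at about 50% in these data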
Target sequence (Q13285 whole entry, looked up, the tested form may be a part): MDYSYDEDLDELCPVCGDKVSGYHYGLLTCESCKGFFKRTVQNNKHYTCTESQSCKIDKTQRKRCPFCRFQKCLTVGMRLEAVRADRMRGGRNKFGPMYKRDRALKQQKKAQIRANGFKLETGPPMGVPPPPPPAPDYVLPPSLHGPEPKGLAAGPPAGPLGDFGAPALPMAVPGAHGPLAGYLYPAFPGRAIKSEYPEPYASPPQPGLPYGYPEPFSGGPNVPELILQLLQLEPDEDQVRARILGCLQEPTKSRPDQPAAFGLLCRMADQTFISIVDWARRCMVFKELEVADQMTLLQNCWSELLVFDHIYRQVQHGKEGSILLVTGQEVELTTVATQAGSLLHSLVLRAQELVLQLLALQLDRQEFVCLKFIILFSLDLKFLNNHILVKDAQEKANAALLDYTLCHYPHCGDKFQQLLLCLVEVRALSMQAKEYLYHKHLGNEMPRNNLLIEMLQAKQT
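Test system: transient Gal4-SF-1 LBD reporter, CHO-K1; Amount: 4,000 CHO-K1 cells per well; Doses: 10 µM only; Timing: compound exposure 20 h at 37 °C; Signal: luciferase light emission; Read-out basis: percent activation relative to DMSO median and mock-transfected background; Control set: DMSO negative control and −SF1 background wells; Replicates: one test per compound.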
The depositor's hits bear a star.

For O=C(COC(=O)c1cc(=O)[nH]c2ccccc12)NC(=O)NC1CCCCC1 the results were PKA inh 6, ROCK2 inh 8, JNK3 inh 9, RORa activator -18, mHtt clearance 52 and SF-1 act -2.
`COc1ccc(-n2nc3cc(C)c(N)c(Br)c3n2)cc1` gave PKA inh 2, ROCK2 inh 1, JNK3 inh -4, RORa activator 50*, mHtt clearance 36 and SF-1 act 64*.
Screening Cc1nc2ccc(Cl)cc2nc(C)/c1=N\O returned PKA inh 3, ROCK2 inh -2, JNK3 inh -7, RORa activator 35, mHtt clearance 19 and SF-1 act 52*.
NC(=O)c1oc2ccccc2c1NC(=O)c1nc2ccccc2s1 was read as PKA inh 6, ROCK2 inh -1, JNK3 inh 0, RORa activator 83*, mHtt clearance 16 and SF-1 act 64*.
Cc1ccc2cc(C#N)c(SCC(=O)NCC3CCCO3)nc2c1 (stereo unspecified) was read as PKA inh -2, ROCK2 inh 3, JNK3 inh 4, RORa activator -9 and SF-1 act 5.
For Cc1ccc2c(c1)c1c(n2CC(O)Cn2c(C)nc3ccccc32)/C(=N\O)CCC1 (stereo unspecified) the results were PKA inh 2, ROCK2 inh 5, JNK3 inh -1, RORa activator 23, mHtt clearance 100* and SF-1 act 12.
Cn1c(=O)c(C(=O)c2ccccc2)nc2ccccc21 was read as PKA inh -3, ROCK2 inh -6, JNK3 inh -2, RORa activator -15, mHtt clearance 77* and SF-1 act -1.
Screening Cc1ccnc(NC(=O)CCCOc2cc(=O)n(C)c3ccccc23)c1 returned PKA inh 3, ROCK2 inh 9, JNK3 inh 27*, RORa activator -57, mHtt clearance -71 and SF-1 act -59.
CCCc1cc(=O)n2c(nc3ccccc32)[nH]1 was read as PKA inh 9, ROCK2 inh 7, JNK3 inh 28*, RORa activator 33, mHtt clearance -24 and SF-1 act 38.
Screening COc1ccc2c(c1)S/C(=C\C(=O)c1ccncc1)N2C returned PKA inh 9, ROCK2 inh 6, JNK3 inh -8, RORa activator 58*, mHtt clearance -20 and SF-1 act 46.
For CCCCc1c(C)c2ccc(OCC(C)=O)cc2oc1=O the results were PKA inh 7, ROCK2 inh -5, JNK3 inh 2, RORa activator 20 and SF-1 act 74*.
For CCCC(=O)Nc1ccc(NC(=O)c2ccccc2OC)cn1 the results were PKA inh 2, RORa activator -16, mHtt clearance -15 and SF-1 act 0.
Cc1ccc2nc(C)/c(=N\O)c(C)nc2c1 was read as mHtt clearance 58.
`CCCCN1CCc2c([nH]c3ccc(C)cc23)C1=O` gave PKA inh 8, ROCK2 inh 5, JNK3 inh -6, RORa activator 51* and SF-1 act 51*.
For CCc1cc2c(=O)c(-c3ccc4c(c3)OCCO4)coc2cc1OC(=O)c1ccco1 the results were PKA inh 8, ROCK2 inh 7, JNK3 inh 7, RORa activator 29, mHtt clearance 43 and SF-1 act 66*.
Screening CC1CCN(C(=O)CCNC(=O)Cn2cnc3sc4c(c3c2=O)CCCC4)CC1 returned mHtt clearance -60.
Screening COCCNC(=O)c1ccccc1NS(=O)(=O)c1ccc(Br)s1 returned mHtt clearance -5.
COC(=O)c1c(CSc2ccc(C)c(C)c2)noc1C(=O)NCc1ccc(OC)cc1 was read as mHtt clearance -43.
Screening Nc1nc2ccccc2n1C(=O)CCc1ccccc1 returned PKA inh 4, ROCK2 inh 146*, JNK3 inh -2, RORa activator 45, mHtt clearance -93 and SF-1 act 67*.
